The values that follow come from ChEMBL document CHEMBL1140923, “Discovery of imidazo[1,2-b]thiazole derivatives as novel SIRT1 activators” (J Med Chem, 2009).

Series [1] addresses T1, NAD-dependent protein deacetylase sirtuin-1 (Homo sapiens) (UniProt Q96EB6).
T1 sequence (whole entry): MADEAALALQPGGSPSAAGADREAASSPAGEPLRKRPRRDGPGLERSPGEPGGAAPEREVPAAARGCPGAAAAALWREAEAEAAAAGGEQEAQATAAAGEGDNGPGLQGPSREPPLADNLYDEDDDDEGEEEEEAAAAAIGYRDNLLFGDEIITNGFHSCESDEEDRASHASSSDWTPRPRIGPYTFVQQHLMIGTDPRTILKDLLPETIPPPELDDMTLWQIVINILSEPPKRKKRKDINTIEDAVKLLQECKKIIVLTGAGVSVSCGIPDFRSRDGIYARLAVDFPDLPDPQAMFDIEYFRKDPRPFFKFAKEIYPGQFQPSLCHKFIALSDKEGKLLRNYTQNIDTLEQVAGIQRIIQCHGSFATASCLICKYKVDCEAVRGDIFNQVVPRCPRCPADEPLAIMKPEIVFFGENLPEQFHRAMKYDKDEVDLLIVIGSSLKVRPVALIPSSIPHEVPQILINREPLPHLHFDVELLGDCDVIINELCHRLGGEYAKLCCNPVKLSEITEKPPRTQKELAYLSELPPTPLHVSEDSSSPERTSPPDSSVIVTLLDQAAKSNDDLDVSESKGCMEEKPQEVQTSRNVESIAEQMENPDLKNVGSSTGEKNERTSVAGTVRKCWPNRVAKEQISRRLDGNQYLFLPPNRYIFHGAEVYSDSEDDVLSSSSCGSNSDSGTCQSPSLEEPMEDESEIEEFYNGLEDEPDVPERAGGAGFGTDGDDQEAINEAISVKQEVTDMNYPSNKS
As to the kind of experiment: Activation of human SIRT1 expressed in Escherichia coli BL21Start assessed as maximum activation of enzyme activity by mass spectrometry assay. An outline of the steps:
(§1)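 Truncated SIRT1 was expressed in E. coli BL21Start (DE3) and purified on Ni2+ chelate. Reaction: 10 nM enzyme, 0.5 µM biotinylated, fluorophore-tagged p53-derived 20-mer acetyl-lysine peptide and 120 µM NAD+, in 50 mM Tris-acetate pH 8 with NaCl, KCl, MgCl2, 5 mM DTT and 0.05% BSA; DMSO vehicle; 25 min at 25 °C. Stopped with formic acid/nicotinamide; acetylated versus deacetylated peptide read by mass spectrometry. EC1.5 is the concentration raising activity by 50%, the mean of three titration curves.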

Series [2] concerns the target T1, NAD-dependent protein deacetylase sirtuin-1 (Homo sapiens). Put plainly: Activation of human SIRT1 expressed in Escherichia coli BL21Start assessed as concentration required to increase 50% enzyme activity by mass spectrometry assay. In short, it runs like this: as §1
Series [3] in a line: Metabolic stability in human microsomes assessed as half life. It counts as ADME, Microsome.
Series [4] can be described thus: Solubility in water. It counts as physicochemical.
Series [5] can be described thus: Metabolic stability in mouse microsomes assessed as half life. It counts as ADME, Microsome.
The nature of series [6]: Terminal half life in C57BL/6 mouse at 100 mg/kg, po or 10 mg/kg, iv. The settings on record: in vivo, read-out: beta t1/2 (converted). Type of series: ADME, organism-based. An outline of the steps:
(§2)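 Male C57BL/6 mice (18-22 g; 3 per dose group per time point), given 100 mg/kg po as the hydrochloride salt in 2% HPMC + 0.2% DOSS, or 10 mg/kg iv by tail vein in 10% ethanol/40% polyethylene glycol/50% H2O. Plasma was taken at 5, 30, 120 and 360 min after dosing and drug levels were measured.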

Series [7] is described as follows: Cmax in C57BL/6 mouse at 100 mg/kg, po or 10 mg/kg, iv. It counts as ADME, organism-based. To be noted: in vivo. In short, it runs like this: as §2
Series [8] can be described thus: Solubility in buffer at pH 7.4 by HPLC method. It counts as physicochemical. An outline of the steps:
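Kinetic solubility was measured in pH 7.4 buffer by HPLC.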

A short description of series [9]: Oral bioavailability in C57BL/6 mouse at 100 mg/kg. Type of series: ADME, organism-based. The settings on record: in vivo. In short, it runs like this:
as §2

Series [10] in a line: AUC in C57BL/6 mouse at 100 mg/kg, po or 10 mg/kg, iv. Type of series: ADME, organism-based. To be noted: plasma. An outline of the steps:
as §2

Turning to `O=C(Nc1ccccc1-c1cn2c(CN3CCNCC3)csc2n1)c1ccc2ccccc2n1`, the results for the Activity in series [1] and in [2] were 440% and 0.99 µM, respectively.
In the same order, the values of `COc1cc(C(=O)Nc2ccccc2-c2cn3c(CN(C)C)csc3n2)cc(OC)c1OC` are 270% and 1.9 µM.
For `COc1cc(C(=O)Nc2cccc(-c3nc4ncccc4o3)c2)cc(OC)c1OC`, the results for the Activity in [1] and in series [2] were 388% and 11 µM, respectively.
Turning to `COc1cc(C(=O)Nc2ccccc2-c2cn3cc(CN(C)C)sc3n2)cc(OC)c1OC`, the results for the Activity in series [1] and in series [2] were 295% and 4.8 µM, respectively.
On to `COc1ccc(C(=O)Nc2ccccc2-c2cn3c(CN4CCNCC4)csc3n2)cc1OC`, for which the results for the Activity in series [1] and in [2] were 406% and 4.5 µM, respectively.
For the molecule `O=C(Cc1ccccc1)Nc1ccccc1-c1cn2c(CN3CCNCC3)csc2n1`, the values for the Activity in series [1] and in series [2] were 130% and 14 µM, respectively.
For `O=C(Nc1ccccc1-c1cn2c(CN3CCNCC3)csc2n1)c1cccc(SC(F)F)c1`, the figures for the Activity in [1] and in series [2] were 808% and 0.51 µM, respectively.
Consider `O=C(Nc1ccccc1-c1cn2c(CN3CCNCC3)csc2n1)C1CCCC1`, for which the Activity came out at 383% in series [1] and 130 µM in series [2].
Regarding `O=C(Nc1ccccc1-c1cn2c(CN3CCNCC3)csc2n1)c1cnccn1`, the Activity in series [1] is 270%; in [2], 1.7 µM.
In the same order, the values of `O=C(Nc1ccccc1-c1cn2c(CN3CCNCC3)csc2n1)c1cc2ccccc2o1` are 381% and 0.61 µM.
For `COc1ccc(C(=O)Nc2ccccc2-c2cn3c(CN4CCNCC4)csc3n2)cc1F`, the Activity in [1] was found to be 619%; in series [2], 6.2 µM.
In the same order, the values of `Oc1ccc(/C=C/c2cc(O)cc(O)c2)cc1` are 250% and 48 µM.
For `O=C(Nc1ccccc1-c1cn2c(CN3CCNCC3)csc2n1)c1cccc(OC(F)(F)F)c1`, the Activity was 665% in [1] and 0.9 µM in [2].
In the same order, the values of `O=C(Nc1ccccc1-c1cn2c(CN3CCNCC3)csc2n1)c1cc2ccccc2s1` are 253% and 24 µM.
Consider `COc1cc(C(=O)Nc2ccccc2-c2cn3ccsc3n2)cc(OC)c1OC`, for which the half-life is 0.167 h in [3] and 0.0833 h in [5]. In addition, the Activity came out at 272% in series [1] and 2.5 µM in series [2]. Besides, the solubility (usually how much of the substance goes into solution per volume) in [4] was less than 100 µg/mL.
Turning to `O=C(Nc1ccccc1-c1cn2c(CN3CCNCC3)csc2n1)c1ccc2occc2c1`, the Activity in series [1] was 380%; in [2] it was 6.9 µM.
As for `COc1cccc(C(=O)Nc2ccccc2-c2cn3c(CN4CCNCC4)csc3n2)c1`, the Activity in [1] came out at 928%; in series [2], 3.7 µM.
With `O=C(Nc1ccccc1-c1cn2c(CN3CCNCC3)csc2n1)c1cnc2ccccc2c1`, the Activity turned out to be 301% in [1] and 0.68 µM in [2].
On to `O=C(Nc1ccccc1-c1cn2c(CN3CCNCC3)csc2n1)c1cccc2cccnc12`, for which the Activity in series [1] is 208%; in [2], 45 µM.
Consider `COc1ccc(C(=O)Nc2ccccc2-c2cn3c(CN4CCNCC4)csc3n2)c(OC)c1`, for which the results for the Activity in series [1] and in series [2] were 197% and 31 µM, respectively.
As for `O=C(Nc1ccccc1-c1cn2c(CN3CCNCC3)csc2n1)c1ccccc1`, the figures for the Activity in series [1] and in series [2] were 322% and 25 µM, respectively.
In the same order, the values of `COc1cc(F)cc(C(=O)Nc2ccccc2-c2cn3c(CN4CCNCC4)csc3n2)c1` are 662% and 2.1 µM.
For the molecule `COc1cc(C(=O)Nc2ccccc2-c2cn3c(CN4CCNCC4)csc3n2)cc(OC)c1OC`, the half-life in series [3] was 1.87 h; in series [6], 6 h; in series [5] it was greater than 5 h. Also, the Activity stood at 271% in series [1] and 1.8 µM in [2]. Besides, the solubility is greater than 10000 µg/mL in [4] and greater than 100 µM in series [8]. Further, in series [7], the highest concentration (Cmax) (commonly the maximum level reached in the sampled fluid or tissue) came out at 14 µM. Moreover, the bioavailability (commonly dose-corrected exposure relative to a reference, in per cent) in series [9] was determined as 40%. Besides, the AUC (usually the area under the concentration-time curve, a measure of exposure) in [10] turned out to be 45000 ng·h/mL.
For `COc1cc(C(=O)Nc2cccc(-c3cn4ccsc4n3)c2)cc(OC)c1OC`, the Activity in series [1] came to 380%; in series [2] it was 7.5 µM.
Take `O=C(Nc1ccccc1-c1cn2c(CN3CCNCC3)csc2n1)c1ccc2c(c1)OCO2`: the Activity came out at 332% in [1] and 4.9 µM in series [2].
Take `COc1cc(C(=O)Nc2ccccc2-c2cn3cc(CN4CCNCC4)sc3n2)cc(OC)c1OC`: the results for the Activity in series [1] and in series [2] were 257% and 3.2 µM, respectively.
